Paper PMC4532310 (Nature, 2015)
Entries after “also recorded” stand apart in the source; their conditions may differ. Bridges are numbered along the chain shown (N, C = ends). Where no end group is shown, it is not given here.

T1: ER (ERECTA) ectodomain, ERΔK-GFP (Arabidopsis thaliana, UniProt Q42371)
T1 sequence (Q42371 25-580 limits assumed): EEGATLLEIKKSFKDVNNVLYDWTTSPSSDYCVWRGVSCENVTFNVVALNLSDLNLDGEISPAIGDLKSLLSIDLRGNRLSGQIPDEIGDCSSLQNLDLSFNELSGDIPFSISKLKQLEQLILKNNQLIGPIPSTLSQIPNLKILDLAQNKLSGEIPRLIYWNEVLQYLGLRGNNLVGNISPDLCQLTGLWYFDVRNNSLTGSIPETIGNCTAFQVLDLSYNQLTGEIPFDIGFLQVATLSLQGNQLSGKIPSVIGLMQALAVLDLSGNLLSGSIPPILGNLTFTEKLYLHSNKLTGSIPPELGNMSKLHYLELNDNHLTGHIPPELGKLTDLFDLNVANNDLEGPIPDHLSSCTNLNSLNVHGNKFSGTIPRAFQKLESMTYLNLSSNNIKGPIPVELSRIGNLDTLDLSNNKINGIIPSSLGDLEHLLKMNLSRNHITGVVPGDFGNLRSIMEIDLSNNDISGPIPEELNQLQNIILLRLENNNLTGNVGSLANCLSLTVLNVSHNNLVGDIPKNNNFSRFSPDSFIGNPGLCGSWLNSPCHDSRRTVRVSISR

T2: TMM (TOO MANY MOUTHS), TMM-GFP (Arabidopsis thaliana, UniProt Q9SSD1)
T2 sequence (Q9SSD1 24-496): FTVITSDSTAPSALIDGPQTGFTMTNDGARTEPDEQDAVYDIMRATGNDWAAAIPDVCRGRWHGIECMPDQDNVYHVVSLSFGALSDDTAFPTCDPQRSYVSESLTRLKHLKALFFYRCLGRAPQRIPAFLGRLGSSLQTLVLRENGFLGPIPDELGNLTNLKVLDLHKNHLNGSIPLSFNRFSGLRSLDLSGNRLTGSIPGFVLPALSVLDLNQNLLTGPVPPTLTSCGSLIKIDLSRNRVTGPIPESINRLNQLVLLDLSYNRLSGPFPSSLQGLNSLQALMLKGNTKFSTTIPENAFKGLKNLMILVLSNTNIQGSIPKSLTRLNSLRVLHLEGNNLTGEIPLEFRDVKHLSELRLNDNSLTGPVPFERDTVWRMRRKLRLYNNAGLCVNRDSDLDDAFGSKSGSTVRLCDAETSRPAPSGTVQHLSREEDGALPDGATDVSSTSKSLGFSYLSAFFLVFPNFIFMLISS

T3: ER ectodomain (ERΔK-GFP) (Arabidopsis thaliana, UniProt Q42371)
T3 sequence (Q42371 25-580 limits assumed): T1 sequence (Q42371 25-580 limits assumed)

B1: Stomagen/EPF-LIKE9 peptide (bioactive Stomagen) (peptide)
chain: IGSTAPTCTYNECRGCRYKCRAEQVPVEGNDPINSAYHYRCVCHR

What was measured:
[1] = molecular target: T1, ER (ERECTA) ectodomain, ERΔK-GFP; assay: QCM direct binding, ERΔK-GFP-functionalized chip; conditions: frequency change, phosphate buffer, 4°C
Outline: (§1)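 Purified GFP-fused receptors (ERΔK-GFP, TMM-GFP) or control GFP are obtained from N. benthamiana. They are immobilised on gold QCM chips via anti-GFP antibody. Solutions of HPLC-purified, bioassay-verified bioactive peptide are then introduced, and binding is recorded as frequency change. Each run yields 10-20 points (average, SD). Replicate runs: ER n=4 Stomagen, n=2 MEPF2; TMM n=2 Stomagen, n=3 MEPF2; GFP n=3 Stomagen, n=2 MEPF2.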

[2] = molecular target: T2, TMM (TOO MANY MOUTHS), TMM-GFP; assay: QCM direct binding, TMM-GFP-functionalized chip; conditions: frequency change, phosphate buffer, 4°C
Outline: as §1

GFP = assay: QCM direct binding, control GFP chip; conditions: frequency change, phosphate buffer, 4°C, Stomagen n=3, MEPF2 n=2
Outline: as §1

MPK3 and MPK6 = assay: MAPK phosphorylation assay in Arabidopsis seedlings; type: in vivo; conditions: MEPF2 2.5 μM, Arabidopsis wild-type seedlings; anti-phosphoERK immunoblot
Outline: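 Peptide (MEPF2) is applied to wild-type Arabidopsis seedlings and sampled over a time course. Heat-denatured peptide serves as a control. Extracts are immunoblotted with anti-phosphoERK antibody to detect phosphorylated MPK6 and MPK3, and Coomassie-stained total protein is shown. Four and two biological replicates are run for the two blot series.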

ER ectodomain (ERΔK-GFP) = molecular target: T3, ER ectodomain (ERΔK-GFP); assay: Ligand competition assay, Stomagen vs MEPF2-MYC-HIS for binding to ER
Outline: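 ER ectodomain–GFP (ERΔK-GFP) is expressed in N. benthamiana, and microsomal fractions are prepared. Fractions are incubated with 1 μM bioactive MEPF2-MYC-HIS plus Stomagen at 0-23.4 μM, then ER is immunoprecipitated. The co-IP'd tagged MEPF2 is immunoblotted first, and the same blot is re-probed with anti-Stomagen antibody. Blots are quantified from four biological replicates (S.E.M.), and IC50 is derived from this immunoblot-based quantification.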

TMM = assay: Co-IP with TMM-GFP; type: binding, Arabidopsis; conditions: N. benthamiana microsomal fraction; 1 μM peptide; anti-GFP IP
[3] = tested on: Arabidopsis wild-type seedlings, abaxial cotyledon epidermis; type: in vivo; conditions: independent batch of Stomagen used in Fig. 3c, five days, n=8 (Peak 1), n=6 (Peak 2)
[4] = molecular target: ER ectodomain fused to GFP (ERΔK-GFP) (Arabidopsis); assay: co-IP

| IC50 [4] [nM] | Molecule | binding to ERΔK-GFP (words) [1] | binding to ERΔK-GFP (words) ([1]; listed as EPF2) | binding to TMM (words) [2] | binding to TMM (words) ([2]; listed as EPF2) | binding to control GFP (GFP) | time after which MPK3/MPK6 phosphorylation declined (MPK3 and MPK6) [h] | time to phosphorylation of MPK3 and MPK6 (MPK3 and MPK6) [min] | IC50 (ER ectodomain (ERΔK-GFP)) [nM] | replacement of MEPF2 for ER-binding (ER ectodomain (ERΔK-GFP); 1 μM bioactive MEPF2-MYC-HIS, increasing Stomagen 0-23.4 μM, IP and immunoblot) | association with TMM by Co-IP (TMM) | bioactivity, HPLC peaks of independent batch used for QCM [3] |
| --- | --- | --- | --- | --- | --- | --- | --- | --- | --- | --- | --- | --- |
| – | TGSSLPDCSYACGACSPCKRVMISFECSVAESCSVIYRCTCRGRYYHVPSRA (disulfide 8-39, 12-18, 15-41, 27-33) [MEPF2] | saturable binding to the ER ectodomain fused to GFP (ERΔK-GFP) with similar dissociation constants at a nanomolar range | bind to ER and TMM with a similar affinity | bound to TMM with high affinity | bind to ER and TMM with a similar affinity | No significant binding | 2 | 10 | – | – | – | – |
| – | IGSTAPTCTYNECRGCRYKCRAEQVPVEGNDPINSAYHYRCVCHR (disulfide 8-41, 13-20, 16-43) [Stomagen] | saturable binding to the ER ectodomain fused to GFP (ERΔK-GFP) with similar dissociation constants at a nanomolar range; also recorded: bind to ER and TMM with a similar affinity | – | bound to TMM with high affinity; also recorded: bind to ER and TMM with a similar affinity | – | No significant binding | – | – | 454 | replaced MEPF2 for ER-binding | associates with all ER-family RKs and TMM | bioactive |
| 454 | B1 | – | – | – | – | – | – | – | – | – | – | – |
